ChEMBL document CHEMBL3272061, “Experiments of synthesis of dl-camptothecin. 4. Synthesis and antileukemic activity of dl-camptothecin analogues” (J Med Chem, 1976)
Activity calls are given as the source filed them. The rule behind the calls is not given here.

Experiments:
[1] = species: Mus musculus; experiment: Toxicity in mouse L1210 cells allografted BDF1 mouse; format: organism-based
[2] = Solubility of the compound; format: physicochemical
[3] = test system: L1210; experiment: Antileukemic activity against mouse L1210 cells allografted in BDF1 mouse assessed as increase in life span of host at 278 umol/kg, ip relative to control; format: functional
Procedure, shortened: (§1)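 BDF1 mice, 5 weeks old, were inoculated ip with 5×10^5 L1210 cells; test groups had 4 males and 4 females, controls 5 males and 5 females. A single ip dose was given on the day after inoculation, as a suspension in vehicle for the insoluble compounds. Read-out was increase in life span over controls, with survivors past 30 days counted as 30 days.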

[4] = test system: L1210; experiment: Antileukemic activity against mouse L1210 cells allografted in BDF1 mouse assessed as increase in life span of host at 1.11 umol/kg, ip qd for 5 days relative to control; format: functional; conditions: 120 h
Procedure, shortened: (§2)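 BDF1 mice, 5 weeks old, were inoculated ip with 5×10^5 L1210 cells in 0.1 ml saline. Test groups were 4 male and 4 female mice; controls were 5 male and 5 female. Insoluble compounds were suspended in vehicle. Dosing was ip, either once on the day after inoculation or daily for 5 days. Read-out was increase in life span over controls. Mice alive beyond 30 days were counted as 30 days and scored as survivors.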

[5] = test system: L1210; experiment: Antileukemic activity against mouse L1210 cells allografted in BDF1 mouse assessed as increase in life span of host at 5.56 umol/kg, ip qd for 5 days relative to control; format: functional; conditions: 120 h
Procedure, shortened: (§3)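 BDF1 mice, 5 weeks old, were inoculated ip with 5×10^5 L1210 cells; test groups had 4 males and 4 females, controls 5 males and 5 females. Dosing was ip, five times over the 5 days after inoculation, as a suspension in vehicle for the insoluble compounds. Read-out was increase in life span over controls.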

[6] = test system: L1210; experiment: Antileukemic activity against mouse L1210 cells allografted in BDF1 mouse assessed as increase in life span of host at 13.8 umol/kg, ip qd for 5 days relative to control; format: functional; conditions: 120 h; procedure, shortened: as §2
[7] = test system: L1210; experiment: Antileukemic activity against mouse L1210 cells allografted in BDF1 mouse assessed as increase in life span of host at 27.8 umol/kg, ip qd for 5 days relative to control; format: functional; conditions: 120 h; procedure, shortened: as §3
[8] = test system: L1210; experiment: Antileukemic activity against mouse L1210 cells allografted in BDF1 mouse assessed as increase in life span of host at 1.11 umol/kg, sc qd for 5 days relative to control; format: functional; conditions: 120 h
[9] = test system: L1210; experiment: Antileukemic activity against mouse L1210 cells allografted in BDF1 mouse assessed as increase in life span of host at 5.56 umol/kg, sc qd for 5 days relative to control; format: functional; conditions: 120 h
[10] = test system: L1210; experiment: Antileukemic activity against mouse L1210 cells allografted in BDF1 mouse assessed as increase in life span of host at 13.8 umol/kg, sc qd for 5 days relative to control; format: functional; conditions: 120 h
[11] = test system: L1210; experiment: Antileukemic activity against mouse L1210 cells allografted in BDF1 mouse assessed as increase in life span of host at 27.8 umol/kg, sc qd for 5 days relative to control; format: functional; conditions: 120 h
[12] = test system: L1210; experiment: Antileukemic activity against mouse L1210 cells allografted in BDF1 mouse assessed as increase in life span of host at 5.56 umol/kg, po qd for 4 days relative to control; format: functional; conditions: 96 h
[13] = test system: L1210; experiment: Antileukemic activity against mouse L1210 cells allografted in BDF1 mouse assessed as increase in life span of host at 13.8 umol/kg, po qd for 4 days relative to control; format: functional; conditions: 96 h
[14] = test system: L1210; experiment: Antileukemic activity against mouse L1210 cells allografted in BDF1 mouse assessed as increase in life span of host at 27.8 umol/kg, po qd for 4 days relative to control; format: functional; conditions: 96 h
[15] = test system: L1210; experiment: Antileukemic activity against mouse L1210 cells allografted in BDF1 mouse assessed as increase in life span of host at 5.56 umol/kg, ip relative to control; format: functional; procedure, shortened: as §1
[16] = test system: L1210; experiment: Antileukemic activity against mouse L1210 cells allografted in BDF1 mouse assessed as increase in life span of host at 27.8 umol/kg, ip relative to control; format: functional; procedure, shortened: as §1
[17] = test system: L1210; experiment: Antileukemic activity against mouse L1210 cells allografted in BDF1 mouse assessed as increase in life span of host at 69.4 umol/kg, ip relative to control; format: functional; procedure, shortened: as §1
[18] = test system: L1210; experiment: Antileukemic activity against mouse L1210 cells allografted in BDF1 mouse assessed as increase in life span of host at 139 umol/kg, ip relative to control; format: functional; procedure, shortened: as §2
[19] = test system: L1210; experiment: Antileukemic activity against mouse L1210 cells allografted in BDF1 mouse assessed as increase in life span of host at 5.21 umol/kg, ip relative to control; format: functional; procedure, shortened: as §1
[20] = test system: L1210; experiment: Antileukemic activity against mouse L1210 cells allografted in BDF1 mouse assessed as increase in life span of host at 20.8 umol/kg, ip relative to control; format: functional; procedure, shortened: as §1
[21] = test system: L1210; experiment: Antileukemic activity against mouse L1210 cells allografted in BDF1 mouse assessed as increase in life span of host at 52.1 umol/kg, ip relative to control; format: functional; procedure, shortened: as §1
[22] = test system: L1210; experiment: Antileukemic activity against mouse L1210 cells allografted in BDF1 mouse assessed as host survival at 20.8 umol/kg, ip after 30 days; format: functional, organism-based; procedure, shortened: as §2
[23] = test system: L1210; experiment: Antileukemic activity against mouse L1210 cells allografted in BDF1 mouse assessed as increase in life span of host at 1 umol/kg, ip qd for 5 days relative to control; format: functional; conditions: 120 h; procedure, shortened: as §2
[24] = test system: L1210; experiment: Antileukemic activity against mouse L1210 cells allografted in BDF1 mouse assessed as increase in life span of host at 5 umol/kg, ip qd for 5 days relative to control; format: functional; conditions: 120 h; procedure, shortened: as §3
[25] = test system: L1210; experiment: Antileukemic activity against mouse L1210 cells allografted in BDF1 mouse assessed as increase in life span of host at 12.5 umol/kg, ip qd for 5 days relative to control; format: functional; conditions: 120 h; procedure, shortened: as §2
[26] = test system: L1210; experiment: Antileukemic activity against mouse L1210 cells allografted in BDF1 mouse assessed as increase in life span of host at 25 umol/kg, ip qd for 5 days relative to control; format: functional; conditions: 120 h; procedure, shortened: as §3
[27] = test system: L1210; experiment: Antileukemic activity against mouse L1210 cells allografted in BDF1 mouse assessed as increase in life span of host at 1 umol/kg, sc qd for 5 days relative to control; format: functional; conditions: 120 h
[28] = test system: L1210; experiment: Antileukemic activity against mouse L1210 cells allografted in BDF1 mouse assessed as increase in life span of host at 5 umol/kg, sc qd for 5 days relative to control; format: functional; conditions: 120 h
[29] = test system: L1210; experiment: Antileukemic activity against mouse L1210 cells allografted in BDF1 mouse assessed as increase in life span of host at 25 umol/kg, sc qd for 5 days relative to control; format: functional; conditions: 120 h
[30] = test system: L1210; experiment: Antileukemic activity against mouse L1210 cells allografted in BDF1 mouse assessed as increase in life span of host at 5 umol/kg, po qd for 5 days relative to control; format: functional; conditions: 120 h
[31] = test system: L1210; experiment: Antileukemic activity against mouse L1210 cells allografted in BDF1 mouse assessed as increase in life span of host at 12.5 umol/kg, po qd for 5 days relative to control; format: functional; conditions: 120 h
[32] = test system: L1210; experiment: Antileukemic activity against mouse L1210 cells allografted in BDF1 mouse assessed as increase in life span of host at 25 umol/kg, po qd for 4 days relative to control; format: functional; conditions: 96 h
[33] = test system: L1210; experiment: Antileukemic activity against mouse L1210 cells allografted in BDF1 mouse assessed as increase in life span of host at 22.8 umol/kg, ip relative to control; format: functional; procedure, shortened: as §1
[34] = test system: L1210; experiment: Antileukemic activity against mouse L1210 cells allografted in BDF1 mouse assessed as increase in life span of host at 57.1 umol/kg, ip relative to control; format: functional; procedure, shortened: as §1
[35] = test system: L1210; experiment: Antileukemic activity against mouse L1210 cells allografted in BDF1 mouse assessed as increase in life span of host at 4.17 umol/kg, ip relative to control; format: functional; procedure, shortened: as §1
[36] = test system: L1210; experiment: Antileukemic activity against mouse L1210 cells allografted in BDF1 mouse assessed as host survival at 22.8 umol/kg, ip after 30 days; format: functional, organism-based; procedure, shortened: as §2
[37] = test system: L1210; experiment: Antileukemic activity against mouse L1210 cells allografted in BDF1 mouse assessed as host survival at 57.1 umol/kg, ip after 30 days; format: functional, organism-based; procedure, shortened: as §2
[38] = test system: L1210; experiment: Antileukemic activity against mouse L1210 cells allografted in BDF1 mouse assessed as host survival at 4.17 umol/kg, ip after 30 days; format: functional, organism-based; procedure, shortened: as §2

C=CCC1(O)C(=O)OCc2c1cc1n(c2=O)Cc2cc3ccccc3nc2-1 (racemic)
Activity [1]: Toxic
solubility [2]: Insoluble
ILS at 278 µmol/kg [3]: -43%
ILS at 1.11 µmol/kg [4]: 14%
ILS at 5.56 µmol/kg [5]: 42%
ILS at 13.8 µmol/kg [6]: > 105%
ILS at 27.8 µmol/kg [7]: -13%
ILS at 1.11 µmol/kg [8]: -1%
ILS at 5.56 µmol/kg [9]: 4%
ILS at 13.8 µmol/kg [10]: 26%
ILS at 27.8 µmol/kg [11]: 51%
ILS at 5.56 µmol/kg [12]: 3%
ILS at 13.8 µmol/kg [13]: -1%
ILS at 27.8 µmol/kg [14]: -1%
ILS at 5.56 µmol/kg [15]: 16%
ILS at 27.8 µmol/kg [16]: 84%
ILS at 69.4 µmol/kg [17]: > 155%
ILS at 139 µmol/kg [18]: > 60%
ILS at 5.21 µmol/kg [19]: -5%

CCOCc1c(C(O)(CC(=O)OCC)C(=O)OCC)cc2n(c1=O)Cc1cc3ccccc3nc1-2 (stereo unspecified)
ILS at 20.8 µmol/kg [20]: 55%
ILS at 52.1 µmol/kg [21]: > 170%
Activity [22]: inactive
Activity [1]: Toxic
solubility [2]: Insoluble

C=CCC1(O)C(=O)OCc2c1cc1n(c2=O)Cc2cc3ccccc3nc2-1 (stereo unspecified)
ILS at 1 µmol/kg [23]: -2%
ILS at 5 µmol/kg [24]: 13%
ILS at 12.5 µmol/kg [25]: 58%
ILS at 25 µmol/kg [26]: > 118%
ILS at 1 µmol/kg [27]: -2%
ILS at 5 µmol/kg [28]: 9%
ILS at 25 µmol/kg [29]: 72%
ILS at 5 µmol/kg [30]: 12%
ILS at 12.5 µmol/kg [31]: 40%
ILS at 25 µmol/kg [32]: 21%

O=C(CC1(O)C(=O)OCc2c1cc1n(c2=O)Cc2cc3ccccc3nc2-1)c1ccccc1 (racemic)
ILS at 22.8 µmol/kg [33]: 10%
ILS at 57.1 µmol/kg [34]: 21%
ILS at 4.17 µmol/kg [35]: 26%
Activity [36]: inactive
Activity [37]: inactive
Activity [38]: inactive
solubility [2]: Insoluble
